“And” between values parts separate entries of the source, which are not always exact repeats. Equal entries are not always repeated.
Tested on: Fibroblast
Assay: Multiplex assay against human fibroblast
Type: toxicity, cell-based
Procedure, shortened: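 Phenotypes for tubulin, mitochondrial mass and membrane permeability are expressed as per cents of healthy-nucleus cells. Cells were stained live at seeding with Hoechst33342, BioTracker Green Microtubule Cytoskeleton Dye, MitoTracker Red and Annexin V Alexa Fluor 680, then imaged after compound addition on a CQ1 microscope at 37°C and 5% CO2. Machine-learning gating in CellPathfinder separated Hoechst high-intensity objects from normal cells, divided normal cells by nuclear state (healthy, pyknosed, fragmented) and divided pyknosed cells into mitotic or apoptotic.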

[1] = 12 h, 1 µM, compound concentration 1 uM
[2] = 12 h, 10 µM, compound concentration 10 uM
[3] = 24 h, 1 µM, compound concentration 1 uM
[4] = 24 h, 10 µM, compound concentration 10 uM
[5] = 48 h, 1 µM, compound concentration 1 uM
[6] = 48 h, 10 µM, compound concentration 10 uM

## Cc1ccc(C(C)(O)c2nc3ccccc3s2)c(C)c1 (stereo unspecified)
[1]
  Population Apoptotic (%): 50% and 44%
  Population Fragmented Nuclei (%): 8% and 22%
  Population Healthy Nuclei (%): 78% and 48%
  Population Hoechst High Intensity Objects (%): 0% and 5%
  Population Membrane Permeable-Phenotype (%): 0% and 3%
  Population Mitochondria Different-Phenotype (%): 5% and 6%
  Population Mitotic Cells (%): 50% and 56%
  Population Normal (%): 99% and 95%
  Population Pyknosed Nuclei (%): 12% and 29%
  Population Tubulin-Different-Phenotype (%): 29% and 36%
  Total Cell Count: 125 and 180
[2]
  Population Apoptotic (%): 44% and 22%
  Population Fragmented Nuclei (%): 11% and 31%
  Population Healthy Nuclei (%): 72% and 43%
  Population Hoechst High Intensity Objects (%): 1% and 7%
  Population Membrane Permeable-Phenotype (%): 0% and 15%
  Population Mitochondria Different-Phenotype (%): 5% and 6%
  Population Mitotic Cells (%): 56% and 77%
  Population Normal (%): 98% and 92%
  Population Pyknosed Nuclei (%): 16% and 25%
  Population Tubulin-Different-Phenotype (%): 24% and 60%
  Total Cell Count: 153 and 149
[3]
  Population Apoptotic (%): 31% and 47%
  Population Fragmented Nuclei (%): 13% and 25%
  Population Healthy Nuclei (%): 73% and 54%
  Population Hoechst High Intensity Objects (%): 0% and 5%
  Population Membrane Permeable-Phenotype (%): 2% and 11%
  Population Mitochondria Different-Phenotype (%): 7% and 5%
  Population Mitotic Cells (%): 68% and 52%
  Population Normal (%): 99% and 94%
  Population Pyknosed Nuclei (%): 13% and 20%
  Population Tubulin-Different-Phenotype (%): 22% and 43%
  Total Cell Count: 139 and 173
[4]
  Population Apoptotic (%): 55% and 38%
  Population Fragmented Nuclei (%): 13% and 27%
  Population Healthy Nuclei (%): 74% and 46%
  Population Hoechst High Intensity Objects (%): 4% and 6%
  Population Membrane Permeable-Phenotype (%): 3% and 12%
  Population Mitochondria Different-Phenotype (%): 6% and 9%
  Population Mitotic Cells (%): 44% and 61%
  Population Normal (%): 95% and 93%
  Population Pyknosed Nuclei (%): 12% and 25%
  Population Tubulin-Different-Phenotype (%): 24% and 61%
  Total Cell Count: 152 and 143
[5]
  Population Apoptotic (%): 33% and 50%
  Population Fragmented Nuclei (%): 16% and 28%
  Population Healthy Nuclei (%): 73% and 57%
  Population Hoechst High Intensity Objects (%): 4% and 3%
  Population Membrane Permeable-Phenotype (%): 0% and 5%
  Population Mitochondria Different-Phenotype (%): 3% and 6%
  Population Mitotic Cells (%): 66% and 50%
  Population Normal (%): 95% and 96%
  Population Pyknosed Nuclei (%): 9% and 14%
  Population Tubulin-Different-Phenotype (%): 16% and 39%
  Total Cell Count: 129 and 174
[6]
  Population Apoptotic (%): 53% and 43%
  Population Fragmented Nuclei (%): 22% and 34%
  Population Healthy Nuclei (%): 68% and 53%
  Population Hoechst High Intensity Objects (%): 7%
  Population Membrane Permeable-Phenotype (%): 2% and 7%
  Population Mitochondria Different-Phenotype (%): 6% and 7%
  Population Mitotic Cells (%): 46% and 56%
  Population Normal (%): 92%
  Population Pyknosed Nuclei (%): 9% and 12%
  Population Tubulin-Different-Phenotype (%): 27% and 64%
  Total Cell Count: 156 and 143

## COCCn1c(C)c(C)s/c1=N\C(=O)C1C(C)(C)C1(C)C
[1]
  Population Apoptotic (%): 43% and 40%
  Population Fragmented Nuclei (%): 18% and 22%
  Population Healthy Nuclei (%): 69% and 57%
  Population Hoechst High Intensity Objects (%): 0% and 4%
  Population Membrane Permeable-Phenotype (%): 0% and 1%
  Population Mitochondria Different-Phenotype (%): 7% and 5%
  Population Mitotic Cells (%): 56% and 60%
  Population Normal (%): 99% and 95%
  Population Pyknosed Nuclei (%): 11% and 19%
  Population Tubulin-Different-Phenotype (%): 34% and 32%
  Total Cell Count: 136 and 133
[2]
  Population Apoptotic (%): 64% and 37%
  Population Fragmented Nuclei (%): 19% and 38%
  Population Healthy Nuclei (%): 59% and 40%
  Population Hoechst High Intensity Objects (%): 2% and 6%
  Population Mitochondria Different-Phenotype (%): 14% and 8%
  Population Mitotic Cells (%): 35% and 62%
  Population Normal (%): 97% and 93%
  Population Pyknosed Nuclei (%): 20% and 21%
  Population Tubulin-Different-Phenotype (%): 56% and 64%
  Total Cell Count: 167 and 120
[3]
  Population Apoptotic (%): 64% and 54%
  Population Fragmented Nuclei (%): 15% and 28%
  Population Healthy Nuclei (%): 72% and 54%
  Population Hoechst High Intensity Objects (%): 2% and 3%
  Population Membrane Permeable-Phenotype (%): 1% and 5%
  Population Mitochondria Different-Phenotype (%): 5%
  Population Mitotic Cells (%): 35% and 45%
  Population Normal (%): 97% and 96%
  Population Pyknosed Nuclei (%): 11% and 17%
  Population Tubulin-Different-Phenotype (%): 38% and 37%
  Total Cell Count: 122 and 132
[4]
  Population Apoptotic (%): 68% and 33%
  Population Fragmented Nuclei (%): 20% and 40%
  Population Healthy Nuclei (%): 59% and 36%
  Population Hoechst High Intensity Objects (%): 4% and 3%
  Population Membrane Permeable-Phenotype (%): 0% and 11%
  Population Mitochondria Different-Phenotype (%): 15% and 19%
  Population Mitotic Cells (%): 31% and 66%
  Population Normal (%): 95% and 96%
  Population Pyknosed Nuclei (%): 19% and 23%
  Population Tubulin-Different-Phenotype (%): 61% and 66%
  Total Cell Count: 154 and 120
[5]
  Population Apoptotic (%): 60%
  Population Fragmented Nuclei (%): 23% and 31%
  Population Healthy Nuclei (%): 63% and 56%
  Population Hoechst High Intensity Objects (%): 4% and 7%
  Population Membrane Permeable-Phenotype (%): 0% and 2%
  Population Mitochondria Different-Phenotype (%): 4%
  Population Mitotic Cells (%): 40%
  Population Normal (%): 95% and 92%
  Population Pyknosed Nuclei (%): 12% and 11%
  Population Tubulin-Different-Phenotype (%): 43% and 45%
  Total Cell Count: 123 and 140
[6]
  Population Apoptotic (%): 75% and 58%
  Population Fragmented Nuclei (%): 23% and 49%
  Population Healthy Nuclei (%): 56% and 34%
  Population Hoechst High Intensity Objects (%): 7% and 8%
  Population Membrane Permeable-Phenotype (%): 0% and 14%
  Population Mitochondria Different-Phenotype (%): 22% and 11%
  Population Mitotic Cells (%): 25% and 41%
  Population Normal (%): 92% and 91%
  Population Pyknosed Nuclei (%): 20% and 16%
  Population Tubulin-Different-Phenotype (%): 67% and 65%
  Total Cell Count: 151 and 111
